Reference: publication PMC3562655 (Journal of bone and mineral research : the official journal …, 2013)

Assays:
[1] = biological target: T1, PHOSPHO1 (Homo sapiens, UniProt Q8TCT1); assay: Mechanism of PHOSPHO1 inhibition, double reciprocal plots; assay type: biochemical
T1 sequence (Q8TCT1 1-292 isoform Q8TCT1-3): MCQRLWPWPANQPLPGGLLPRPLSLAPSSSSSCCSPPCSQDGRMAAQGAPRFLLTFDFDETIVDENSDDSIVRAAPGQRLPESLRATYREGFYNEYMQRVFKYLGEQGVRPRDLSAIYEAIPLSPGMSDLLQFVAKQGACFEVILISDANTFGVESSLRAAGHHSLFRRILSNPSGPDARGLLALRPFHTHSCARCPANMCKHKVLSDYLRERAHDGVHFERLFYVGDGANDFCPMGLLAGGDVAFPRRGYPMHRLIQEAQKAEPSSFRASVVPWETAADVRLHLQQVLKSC

[2] = test system: WT VSMCs; assay: Calcification assay, Alizarin Red staining of WT VSMCs; assay type: cell-based, mouse
Outline: (§1)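 Aortic VSMCs from WT, Enpp1-/- or Phospho1-/- mice were isolated by collagenase digestion and grown in triplicate for 21 days. Medium was α-MEM with 50 µg/mL ascorbic acid plus 2.5 mmol/L β-glycerophosphate (all genotypes) or 3 mmol/L sodium phosphate (WT), changed every second day. Test compound (DMSO; final 30 µmol/L), alone or combined, was added at each change. Staining used 2% Alizarin Red (pH 4.2, 30 min RT), then 10% cetylpyridinium chloride extraction, absorbance read. Values are % of vehicle control, mean ± S.E.M.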

[3] = biological target: T2, purified recombinant human PHOSPHO1 (Homo sapiens, UniProt Q8TCT1); assay: PHOSPHO1 inhibition, Biomol Green colorimetric phosphate release assay; assay type: biochemical; conditions: for IC50: pH 6.7, 60 min room temperature
T2 sequence (Q8TCT1 1-292 isoform Q8TCT1-3): T1 sequence (Q8TCT1 1-292 isoform Q8TCT1-3)

[4] = biological target: T3, TNAP (Homo sapiens, UniProt P05186); conditions: ref Ciancaglini et al. (2010), 25, 42; cited from earlier work
T3 sequence (P05186 18-502 limits assumed): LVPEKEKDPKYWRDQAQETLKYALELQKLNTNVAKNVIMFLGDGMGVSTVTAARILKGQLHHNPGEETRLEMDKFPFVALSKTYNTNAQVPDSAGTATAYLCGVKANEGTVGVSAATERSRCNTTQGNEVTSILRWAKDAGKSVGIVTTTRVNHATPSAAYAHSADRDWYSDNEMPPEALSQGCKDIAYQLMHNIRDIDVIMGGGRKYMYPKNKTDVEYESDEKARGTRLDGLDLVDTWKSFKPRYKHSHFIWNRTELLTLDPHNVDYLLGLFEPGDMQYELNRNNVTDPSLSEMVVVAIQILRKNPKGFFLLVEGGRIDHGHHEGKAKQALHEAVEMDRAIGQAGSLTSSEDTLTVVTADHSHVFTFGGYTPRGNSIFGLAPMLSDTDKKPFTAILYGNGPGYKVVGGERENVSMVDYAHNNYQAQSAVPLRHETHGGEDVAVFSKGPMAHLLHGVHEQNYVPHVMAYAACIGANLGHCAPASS

[5] = test system: Phospho1^-/- chondrocytes; assay: Mineralization of Phospho1-/- chondrocytes; assay type: cell-based; conditions: not shown
[6] = biological target: T4, ENPP1 (Homo sapiens, UniProt P22413); conditions: cited from earlier work
T4 sequence (P22413 98-925 limits assumed): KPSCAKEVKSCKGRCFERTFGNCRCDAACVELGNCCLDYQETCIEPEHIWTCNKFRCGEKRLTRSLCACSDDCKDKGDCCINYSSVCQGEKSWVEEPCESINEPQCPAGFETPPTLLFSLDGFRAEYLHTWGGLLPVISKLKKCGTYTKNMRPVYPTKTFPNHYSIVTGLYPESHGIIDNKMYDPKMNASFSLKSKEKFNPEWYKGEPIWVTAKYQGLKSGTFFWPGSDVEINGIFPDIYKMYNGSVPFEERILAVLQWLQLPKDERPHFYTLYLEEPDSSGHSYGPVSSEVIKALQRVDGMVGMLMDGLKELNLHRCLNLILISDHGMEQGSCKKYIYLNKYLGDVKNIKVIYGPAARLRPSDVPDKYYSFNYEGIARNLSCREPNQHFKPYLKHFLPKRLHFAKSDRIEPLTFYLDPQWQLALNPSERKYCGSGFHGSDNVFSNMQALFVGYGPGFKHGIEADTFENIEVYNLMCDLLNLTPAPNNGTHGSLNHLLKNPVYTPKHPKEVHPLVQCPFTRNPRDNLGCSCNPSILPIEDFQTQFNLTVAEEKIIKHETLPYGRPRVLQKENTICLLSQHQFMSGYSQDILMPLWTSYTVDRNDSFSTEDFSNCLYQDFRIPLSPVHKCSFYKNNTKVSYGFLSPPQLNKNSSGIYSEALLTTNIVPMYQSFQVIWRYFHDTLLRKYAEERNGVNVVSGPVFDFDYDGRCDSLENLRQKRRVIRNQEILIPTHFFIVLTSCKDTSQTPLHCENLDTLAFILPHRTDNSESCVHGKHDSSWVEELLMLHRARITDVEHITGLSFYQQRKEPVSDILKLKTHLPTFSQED

[7] = test system: Phospho1^-/- VSMCs; assay: Calcification assay, Alizarin Red staining of Phospho1-/- VSMCs; assay type: cell-based, mouse; conditions: 21 days, β-glycerophosphate, inhibitor 30 μmol/L
Outline: as §1

[8] = test system: Enpp1^-/- VSMCs; assay: Calcification assay, Alizarin Red staining of Enpp1-/- VSMCs; assay type: cell-based, mouse; conditions: 21 days, β-glycerophosphate, inhibitor 30 μmol/L
Outline: as §1

| Ki [1] [nM] | nature of the PHOSPHO1 inhibition ([1]; double reciprocal plots versus P-Etn) | IC50 ([3]; P-Cho IC50, substrate P-Cho 62.5 μmol/L) [nM] | IC50 ([3]; P-Etn IC50, substrate P-Etn 62.5 μmol/L) [nM] | Structure (SMILES) | toxicity to smooth muscle cells observed in the mineralization studies [2] | effect on mineralization in words ([2]; WT VSMCs, 21 days, inhibitor 30 μmol/L) | inhibition of TNAP activity [4] | mineralization of Phospho1-/- chondrocytes [5] | inhibition of ENPP1 activity ([6]; ref Ciancaglini et al. (2010), 25, 42) | inhibition of PHOSPHO1 in point experiments ([3]; inhibitor 1, 10, 30 μmol/L, substrates P-Etn and P-Cho) | effect on mineralization in words [7] | cross-inhibition of ENPP1 [6] | effect on mineralization in words [8] |
| --- | --- | --- | --- | --- | --- | --- | --- | --- | --- | --- | --- | --- | --- |
| 160 ± 30 | competitive | 60 ± 10 | 70 ± 10 | Cc1c(OCC(F)(F)F)ccnc1C[S+]([O-])c1nc2ccccc2[nH]1 (stereo not shown) [Lansoprazole] | showed toxicity to smooth muscle cells | significantly inhibited mineralization | partially inhibits | inhibited mineralization | partially inhibits | – | – | – | – |
| – | – | – | – | COc1ccc(OC)c(S(=O)(=O)Nc2cnc3ccccc3c2)c1 [MLS-0038949] | – | – | – | – | – | selectively inhibits TNAP, but not PHOSPHO1 | significantly inhibited mineralization | does not cross-inhibit | strongly reduced mineralization |
